One experiment is filed under the species Homo sapiens. Briefly: Selectivity for PPARdelta over PPARalpha. Put shortly: (§1)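 FRET coactivator-recruitment assay run with the PPAR-δ ligand binding domain (GST-tagged human PPAR-δ LBD) and separately with the PPAR-α ligand binding domain. Compounds were incubated with europium-labelled anti-GST antibody, biotinylated TRAP220 coactivator protein and streptavidin-labelled APC. Read in a fluorimeter at excitation 340 nm and emission 615 and 665 nm.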

For a further experiment, the system named is 3T3-L1. Nature of the experiment: Induction of insulin receptor in mouse 3T3L1 cells assessed as insulin sensitizing activity. The experiment is classed as functional, cell-based. Conditions: for EC50: Mus musculus, 3T3-L1. Put shortly: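 3T3-L1 preadipocytes grown about 1 week to 2 days post-confluence, then exposed 2 days to compound plus 0.5 µM IGF-1 in DMEM/10% FBS/2 mM glutamine/pen-strep, then 4 days in plain medium. Cells bound 0.1 nM [125I]insulin ± 100 nM unlabeled insulin for 1 h at room temperature, were washed and lysed in 1 N NaOH, then gamma-counted. EC50 taken where a plateau was reached; percent maximal stimulation recorded.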

For experiment [1], the target named is T1, Peroxisome proliferator-activated receptor alpha (Homo sapiens, UniProt Q07869).
T1 sequence (Q07869 whole entry): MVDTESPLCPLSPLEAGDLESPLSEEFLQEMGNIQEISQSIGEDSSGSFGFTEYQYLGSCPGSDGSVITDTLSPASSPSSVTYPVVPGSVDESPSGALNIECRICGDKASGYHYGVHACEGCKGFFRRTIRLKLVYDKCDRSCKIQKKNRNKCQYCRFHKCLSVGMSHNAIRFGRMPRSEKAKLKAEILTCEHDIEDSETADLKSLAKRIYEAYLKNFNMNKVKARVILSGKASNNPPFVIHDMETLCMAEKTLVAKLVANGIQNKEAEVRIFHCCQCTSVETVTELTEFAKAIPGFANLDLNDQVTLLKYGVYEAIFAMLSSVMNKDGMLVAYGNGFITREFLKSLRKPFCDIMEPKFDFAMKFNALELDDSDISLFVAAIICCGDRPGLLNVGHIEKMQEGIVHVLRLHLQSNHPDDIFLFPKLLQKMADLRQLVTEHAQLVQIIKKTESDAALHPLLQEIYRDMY
Briefly: Agonist activity at PPARalpha by FRET assay. Format: functional. An outline of the steps:
as §1

`COC(C(=O)O)C1CCc2cc(OCCc3nc(-c4ccccc4)oc3C)ccc21` (configuration not stated): in the experiment listed under Homo sapiens, the Ratio EC50 worked out at 0.15.
Consider `Cc1cccc(-c2nc(CCOc3ccc4c(c3)CC[C@H]4CC(=O)O)c(C)s2)c1`, for which the concentration giving a half-maximal response (EC50) (as a rule, the concentration that produces a half-maximal response) turned out to be 0.05 µM with 3T3-L1 and 6.79 µM in experiment [1].
For `Cc1oc(-c2cccc(F)c2)nc1CCOc1ccc2c(c1)CC[C@H]2CC(=O)O` the same measures were 0.371 µM and 1.69 µM.
In the case of `Cc1sc(-c2ccccc2)nc1CCOc1ccc2c(c1)CC[C@H]2CC(=O)O`, in the experiment with 3T3-L1, the Activity was found to be 60% and the EC50 was found to be 0.267 µM. For the same compound, the EC50 in experiment [1] worked out at 10 µM.
For `Cc1c(CCOc2ccc3c(c2)CC[C@H]3CC(=O)O)nc(-c2ccccc2)n1C`, in the experiment with 3T3-L1, the Activity is 55% and the EC50 is 0.608 µM. Further, the concentration giving a half-maximal response (EC50) in experiment [1] was 10 µM.
For the compound `Cc1sc(-c2cccc(F)c2)nc1CCOc1ccc2c(c1)CC[C@H]2CC(=O)O`, the values for the EC50 (with 3T3-L1; in experiment [1]) were 0.14 µM and 6.53 µM, respectively.
The corresponding values for `Cc1ccc(-c2nc(CCOc3ccc4c(c3)CC[C@H]4CC(=O)O)c(C)s2)cc1` are 0.065 µM and 0.594 µM.
As for `COc1ccc(-c2nc(C)c(CCOc3ccc4c(c3)CC[C@H]4CC(=O)O)n2C)cc1`, the Activity in the experiment with 3T3-L1 came to 41%. Further, the values for the half-maximal effective concentration (EC50) (in the experiment on 3T3-L1; in experiment [1]) were 5.56 µM and 10 µM, respectively.
Compound `Cc1oc(-c2ccccc2)nc1CCOc1ccc2c(c1)CCC2C(C)C(=O)O` (configuration not stated) displayed an EC50 in experiment [1] of 0.22 µM. Also, the Ratio EC50 in the experiment listed under Homo sapiens is 1.8.
With `COc1cccc(-c2nc(CCOc3ccc4c(c3)CC[C@H]4CC(=O)O)c(C)s2)c1`, the EC50 was found to be 0.032 µM in the experiment with 3T3-L1 and 6.96 µM in experiment [1].
Consider `COc1ccc(-c2nc(CCOc3ccc4c(c3)CC[C@H]4CC(=O)O)c(C)o2)cc1`, for which the figures for the EC50 (in the experiment with 3T3-L1; in experiment [1]) were 0.029 µM and 0.798 µM, respectively.
`Cc1oc(-c2cccc(C#N)c2)nc1CCOc1ccc2c(c1)CC[C@H]2CC(=O)O`: the values for the EC50 (with 3T3-L1; in experiment [1]) were 0.164 µM and 10 µM, respectively.
For `Cc1sc(-c2ccccc2F)nc1CCOc1ccc2c(c1)CC[C@H]2CC(=O)O` the same measures were 1.62 µM and 10 µM.
For the compound `CCc1ccc(-c2nc(CCOc3ccc4c(c3)CC[C@H]4CC(=O)O)c(C)o2)cc1`, the figures for the 50% effective concentration (EC50) (in the experiment on 3T3-L1; in experiment [1]) were 0.027 µM and 0.078 µM, respectively.
Turning to `COc1ccc(-c2nc(CCOc3ccc4c(c3)CC[C@H]4CC(=O)O)c(C)n2C)cc1`, the Activity in the experiment with 3T3-L1 turned out to be 56%. The EC50 came out at 0.644 µM with 3T3-L1 and 10 µM in experiment [1].
With `Cc1oc(-c2cccc(Cl)c2)nc1CCOc1ccc2c(c1)CC[C@H]2CC(=O)O`, the concentration giving a half-maximal response (EC50) with 3T3-L1 is 0.2 µM; in experiment [1] it was 1.57 µM.
For `Cc1sc(-c2ccc(C(C)C)cc2)nc1CCOc1ccc2c(c1)CC[C@H]2CC(=O)O`, the concentration giving a half-maximal response (EC50) with 3T3-L1 worked out at 0.025 µM; in experiment [1], 0.559 µM.
For `CCc1ccc(-c2nc(CCOc3ccc4c(c3)CC[C@H]4CC(=O)O)c(C)n2C)cc1` the same measures were 0.103 µM and 10 µM.
For `CCc1ccc(-c2nc(CCOc3ccc4c(c3)CC[C@H]4CC(=O)O)c(CC)o2)cc1` the same measures were 0.035 µM and 2.53 µM.
Regarding `CCc1oc(-c2ccc(C)cc2)nc1CCOc1ccc2c(c1)CC[C@H]2CC(=O)O`, the EC50 in the experiment on 3T3-L1 was 0.03 µM; in experiment [1], 1.02 µM.
For `Cc1sc(-c2cccc(C(F)(F)F)c2)nc1CCOc1ccc2c(c1)CC[C@H]2CC(=O)O`, the values for the half-maximal effective concentration (EC50) (with 3T3-L1; in experiment [1]) were 0.045 µM and 10 µM, respectively.
Compound `Cc1oc(-c2ccc(C(C)(C)C)cc2)nc1CCOc1ccc2c(c1)CC[C@H]2CC(=O)O` yielded an EC50 in experiment [1] of 0.546 µM.
For `Cc1oc(-c2ccc(Cl)cc2)nc1CCOc1ccc2c(c1)CC[C@H]2CC(=O)O`, the concentration for a half-maximal effect (EC50) in the experiment with 3T3-L1 came to 0.212 µM; in experiment [1], 1.19 µM.
For `Cc1nc(-c2ccc(-c3ccccc3)cc2)n(C)c1CCOc1ccc2c(c1)CC[C@H]2CC(=O)O` the same measures were 0.071 µM and 10 µM.
Compound `CCC(C(=O)O)C1CCc2cc(OCCc3nc(-c4ccccc4)oc3C)ccc21` (configuration not stated) returned an EC50 in experiment [1] of 0.13 µM. Besides, the Ratio EC50 in the experiment filed under Homo sapiens stood at 0.22.
For `COc1ccc(-c2nc(CCOc3ccc4c(c3)CC[C@H]4CC(=O)O)c(C)s2)cc1`, the concentration for a half-maximal effect (EC50) came out at 0.166 µM in the experiment on 3T3-L1 and 3.28 µM in experiment [1].
For `CCc1oc(-c2ccccc2)nc1CCOc1ccc2c(c1)CC[C@H]2CC(=O)O` the same measures were 0.186 µM and 10 µM.
For `Cc1c(CCOc2ccc3c(c2)CC[C@H]3CC(=O)O)nc(-c2ccc(-c3ccccc3)cc2)n1C` the same measures were 0.054 µM and 10 µM.
For the compound `CCc1ccc(-c2nc(C)c(CCOc3ccc4c(c3)CC[C@H]4CC(=O)O)n2C)cc1`, the figures for the EC50 (with 3T3-L1; in experiment [1]) were 0.155 µM and 10 µM, respectively.
In experiment [1], `Cc1oc(-c2ccccc2)nc1CCOc1ccc2c(c1)CCC2CC(=O)O` (configuration not stated) registered an EC50 of 0.89 µM. Besides, the Ratio EC50 in the experiment listed under Homo sapiens amounted to 32.
As to `Cc1oc(-c2ccc(C#N)cc2)nc1CCOc1ccc2c(c1)CC[C@H]2CC(=O)O`, the EC50 with 3T3-L1 was 0.301 µM; in experiment [1], 9.98 µM.
The corresponding values for `CCOc1ccc(-c2nc(CCOc3ccc4c(c3)CC[C@H]4CC(=O)O)c(C)s2)cc1` are 0.165 µM and 10 µM.
For `Cc1ccc(-c2nc(CCOc3ccc4c(c3)CC[C@H]4CC(=O)O)c(C)o2)cc1` the same measures were 0.024 µM and 0.444 µM.
The corresponding values for `COc1cccc(-c2nc(CCOc3ccc4c(c3)CC[C@H]4CC(=O)O)c(C)o2)c1` are 0.082 µM and 1.89 µM.
`Cc1sc(-c2ccc(-c3ccccc3)cc2)nc1CCOc1ccc2c(c1)CC[C@H]2CC(=O)O`: the EC50 stood at 0.27 µM in the experiment on 3T3-L1 and 10 µM in experiment [1].
As to `Cc1sc(-c2ccc(F)cc2)nc1CCOc1ccc2c(c1)CC[C@H]2CC(=O)O`, the EC50 worked out at 0.544 µM in the experiment on 3T3-L1 and 2.27 µM in experiment [1].
The corresponding values for `Cc1oc(-c2ccc(F)cc2)nc1CCOc1ccc2c(c1)CC[C@H]2CC(=O)O` are 0.354 µM and 0.504 µM.
In the case of `Cc1cccc(-c2nc(CCOc3ccc4c(c3)CC[C@H]4CC(=O)O)c(C)o2)c1`, the EC50 in the experiment on 3T3-L1 is 0.101 µM; in experiment [1], 1.15 µM.
For the compound `O=C(O)C[C@@H]1CCc2cc(OCCc3nc(-c4ccccc4)oc3CCc3ccccc3)ccc21`, the Activity in the experiment with 3T3-L1 is on record as 9%. The results for the EC50 (in the experiment with 3T3-L1; in experiment [1]) were greater than 3 µM and 10 µM, respectively.
Regarding `Cc1oc(-c2ccccc2)nc1CCOc1ccc2c(c1)CC[C@H]2CC(=O)O`, the EC50 came to 0.231 µM with 3T3-L1 and 2.46 µM in experiment [1].
The corresponding values for `Cc1oc(-c2ccc(C(C)C)cc2)nc1CCOc1ccc2c(c1)CC[C@H]2CC(=O)O` are 0.033 µM and 0.3 µM.
Regarding `Cc1nc(-c2ccccc2)n(C)c1CCOc1ccc2c(c1)CC[C@H]2CC(=O)O`, in the experiment on 3T3-L1, the Activity was 19% and the EC50 turned out to be 5.94 µM. Further, the EC50 in experiment [1] was found to be 10 µM.
As to `Cc1sc(-c2ccc(Cl)cc2)nc1CCOc1ccc2c(c1)CC[C@H]2CC(=O)O`, the EC50 came out at 0.97 µM with 3T3-L1 and 10 µM in experiment [1].
For `Cc1sc(-c2ccc(OC(F)(F)F)cc2)nc1CCOc1ccc2c(c1)CC[C@H]2CC(=O)O` the same measures were 0.225 µM and 7.94 µM.
Consider `CCCc1oc(-c2ccccc2)nc1CCOc1ccc2c(c1)CC[C@H]2CC(=O)O`, for which the Activity in the experiment on 3T3-L1 worked out at 32%. Moreover, the results for the EC50 (in the experiment on 3T3-L1; in experiment [1]) were 3 µM and 10 µM, respectively.
Consider `Cc1sc(-c2ccc3c(c2)OCO3)nc1CCOc1ccc2c(c1)CC[C@H]2CC(=O)O`, for which the EC50 is 0.066 µM in the experiment on 3T3-L1 and 1.21 µM in experiment [1].

Values taken from ChEMBL document CHEMBL1140686, “Indanylacetic acids as PPAR-delta activator insulin sensitizers” (Bioorg Med Chem Lett, 2007).
